Activity calls are given as the source filed them. The calls are words filed in the database; no cut-off is given here.

For 7 compounds, Activity, Kb and Ratio results are on record in ChEMBL document CHEMBL1221325, “Synthesis and ribonuclease A inhibition activity of resorcinol and phloroglucinol derivatives of catechin and epicatechin: Importance of hydroxyl groups” (Bioorg Med Chem, 2010).

The species named for one assay is Gallus gallus. Description: Antiangiogenic activity against angiogenin-induced angiogenesis in chicken eggs at 150 uM for 10 days measured after 48 hrs by CAM assay. In kind it is functional. Conditions: Egg. The procedure, abridged:
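Chick embryo chorioallantoic membrane exposed through a small hole drilled in the shell on day 2. 10 µl aliquots of angiogenin, alone or mixed with compound, dried on transparent discs, which were inverted onto the CAM on day 10. Response read after 48 h as density of blood vessel formation against a control set.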

Assay [1] addresses Ribonuclease pancreatic (Bos taurus) (UniProt P61823). Description: Binding affinity to RNase A by fluorescence quenching.
The target is the same in assay [2]. As to the kind of experiment: Inhibition of RNase A-mediated degradation of yeast tRNA assessed as residual tRNA band by agarose gel electrophoresis relative to control.

Sequence of Ribonuclease pancreatic (Bos taurus) (P61823 whole entry, looked up): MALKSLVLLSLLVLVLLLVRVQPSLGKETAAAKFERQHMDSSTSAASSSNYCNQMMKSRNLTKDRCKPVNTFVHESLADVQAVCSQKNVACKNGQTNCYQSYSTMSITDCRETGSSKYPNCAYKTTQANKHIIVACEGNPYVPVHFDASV

`Oc1cc(O)c([C@H]2c3c(O)cc(O)cc3O[C@H](c3ccc(O)c(O)c3)[C@@H]2O)c(O)c1`: in the assay listed under Gallus gallus, the outcome was Active. This compound showed a Kb in assay [1] of 6.76 ×10⁴ /M. In addition, the Ratio in assay [2] amounted to 0.704. In turn, `Oc1cc(O)c([C@@H]2c3c(O)cc(O)cc3O[C@H](c3ccc(O)c(O)c3)[C@@H]2O)c(O)c1` registered a Kb in assay [1] of 3.14 ×10⁴ /M. Further, in assay [2], the Ratio amounted to 0.699. Regarding `Nc1ccn([C@@H]2O[C@H](CO)[C@@H](OP(=O)(O)O)[C@H]2O)c(=O)n1`, the Ratio in assay [2] came out at 0.71. In assay [1], `Oc1ccc([C@@H]2c3c(O)cc(O)cc3O[C@H](c3ccc(O)c(O)c3)[C@H]2O)c(O)c1` returned a Kb of 1.37 ×10⁴ /M. Also, the Ratio in assay [2] was determined as 0.612.

With `Oc1cc(O)c2c(c1)OC(c1ccc(O)c(O)c1)C(O)C2` (stereo not drawn), in assay [2], the Ratio turned out to be 0.331. Turning to `Oc1ccc([C@H]2c3c(O)cc(O)cc3O[C@H](c3ccc(O)c(O)c3)[C@@H]2O)c(O)c1`, in the assay filed under Gallus gallus, the result was Active. Moreover, in assay [1], the Kb worked out at 2.42 ×10⁴ /M. Moreover, the Ratio in assay [2] was 0.659.

On to `Oc1cc(O)c2c(c1)O[C@H](c1ccc(O)c(O)c1)[C@H](O)C2`, for which, in assay [2], the Ratio turned out to be 0.295.
